From ChEMBL document CHEMBL1144856, “Design, synthesis, and biological evaluation of 1-(4-sulfamylphenyl)-3-trifluoromethyl-5-indolyl pyrazolines as cyclooxygenase-2 (COX-2) and lipoxygenase (LOX) inhibitors” (Bioorg Med Chem, 2008)

Key:
[1] = target: T1, Prostaglandin G/H synthase 1 (Ovis aries, UniProt P05979); experiment: Inhibition of ovine COX1 by enzyme immuno assay
T1 sequence (P05979 whole entry): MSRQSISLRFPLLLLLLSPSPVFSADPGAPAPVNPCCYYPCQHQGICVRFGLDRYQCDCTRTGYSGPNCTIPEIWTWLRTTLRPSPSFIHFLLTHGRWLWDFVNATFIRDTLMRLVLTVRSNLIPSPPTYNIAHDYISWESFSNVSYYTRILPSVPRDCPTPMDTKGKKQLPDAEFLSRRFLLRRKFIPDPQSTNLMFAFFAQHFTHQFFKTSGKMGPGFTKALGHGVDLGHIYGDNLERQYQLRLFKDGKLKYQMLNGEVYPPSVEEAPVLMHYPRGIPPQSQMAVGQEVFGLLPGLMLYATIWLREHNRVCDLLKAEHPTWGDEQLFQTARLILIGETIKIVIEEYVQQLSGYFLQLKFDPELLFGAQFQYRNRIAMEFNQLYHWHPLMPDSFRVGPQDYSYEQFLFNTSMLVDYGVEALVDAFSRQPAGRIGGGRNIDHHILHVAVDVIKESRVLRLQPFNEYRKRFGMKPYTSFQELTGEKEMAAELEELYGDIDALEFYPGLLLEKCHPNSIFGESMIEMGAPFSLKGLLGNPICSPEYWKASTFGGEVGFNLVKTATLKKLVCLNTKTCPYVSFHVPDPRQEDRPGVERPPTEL
Outline: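 Hematin-reconstituted purified ovine COX-1 (six units) in 0.1 M Tris-HCl pH 8.0 with 5 mM EDTA and 2 mM phenol. Pre-incubated 1 h at room temperature with inhibitor in DMSO, then arachidonic acid added for 2 min at 37 °C. PGH2 was reduced with stannous chloride and PGF2α measured by EIA. Run in duplicate; IC50 is the mean of the duplicates.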

Ovis aries = species on record: Ovis aries; experiment: Selectivity ratio of IC50 for ovine COX1 to IC50 for ovine COX2
Outline: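 Purified hematin-reconstituted ovine COX-1 and COX-2 (six units each) in Tris–HCl 0.1 M pH 8.0, 5 mM EDTA, 2 mM phenol. Enzymes were preincubated 1 h at room temperature with inhibitor in DMSO, then given arachidonic acid for 2 min at 37 °C. PGF2α from SnCl2 reduction of PGH2 was read by EIA. IC50s are means of duplicates; ratio is COX-1 IC50/COX-2 IC50.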

[2] = target: T2, Polyunsaturated fatty acid lipoxygenase ALOX12 (Homo sapiens) (UniProt P18054); experiment: Inhibition of LOX12 from human platelets at 10 uM by enzyme immuno assay
T2 sequence (whole entry): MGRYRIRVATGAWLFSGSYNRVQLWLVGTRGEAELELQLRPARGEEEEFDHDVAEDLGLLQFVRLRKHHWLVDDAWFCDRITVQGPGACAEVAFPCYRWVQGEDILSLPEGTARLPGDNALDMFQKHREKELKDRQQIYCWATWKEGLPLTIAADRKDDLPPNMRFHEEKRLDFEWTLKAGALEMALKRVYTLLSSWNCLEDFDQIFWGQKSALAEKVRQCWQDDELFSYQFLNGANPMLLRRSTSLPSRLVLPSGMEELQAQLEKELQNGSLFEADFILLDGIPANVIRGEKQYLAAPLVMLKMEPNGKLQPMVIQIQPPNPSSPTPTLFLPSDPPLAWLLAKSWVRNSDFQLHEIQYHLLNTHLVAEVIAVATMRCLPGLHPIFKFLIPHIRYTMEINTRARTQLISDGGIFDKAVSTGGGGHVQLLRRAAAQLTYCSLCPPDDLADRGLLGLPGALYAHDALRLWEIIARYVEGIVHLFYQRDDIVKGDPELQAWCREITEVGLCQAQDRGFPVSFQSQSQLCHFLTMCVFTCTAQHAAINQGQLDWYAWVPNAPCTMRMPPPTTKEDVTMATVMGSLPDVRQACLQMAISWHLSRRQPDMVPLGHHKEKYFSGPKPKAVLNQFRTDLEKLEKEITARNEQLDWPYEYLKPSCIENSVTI
Outline: (§1)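 Run by a contract lab. Enzyme sources: human PBML cells (LOX-5), human platelets (LOX-12), rabbit reticulocytes (LOX-15). Substrates: endogenous arachidonic acid (LOX-5), added arachidonic acid (LOX-12), linoleic acid (LOX-15). Inhibition read as LTB4 (LOX-5), 12-HETE (LOX-12) or 15-HETE (LOX-15), quantified by EIA and spectrophotometrically.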

[3] = target: T3, Polyunsaturated fatty acid lipoxygenase ALOX15 (Oryctolagus cuniculus) (UniProt P12530); experiment: Inhibition of LOX15 from rabbit reticulocytes at 10 uM by enzyme immuno assay; outline: as §1
T3 sequence (whole entry): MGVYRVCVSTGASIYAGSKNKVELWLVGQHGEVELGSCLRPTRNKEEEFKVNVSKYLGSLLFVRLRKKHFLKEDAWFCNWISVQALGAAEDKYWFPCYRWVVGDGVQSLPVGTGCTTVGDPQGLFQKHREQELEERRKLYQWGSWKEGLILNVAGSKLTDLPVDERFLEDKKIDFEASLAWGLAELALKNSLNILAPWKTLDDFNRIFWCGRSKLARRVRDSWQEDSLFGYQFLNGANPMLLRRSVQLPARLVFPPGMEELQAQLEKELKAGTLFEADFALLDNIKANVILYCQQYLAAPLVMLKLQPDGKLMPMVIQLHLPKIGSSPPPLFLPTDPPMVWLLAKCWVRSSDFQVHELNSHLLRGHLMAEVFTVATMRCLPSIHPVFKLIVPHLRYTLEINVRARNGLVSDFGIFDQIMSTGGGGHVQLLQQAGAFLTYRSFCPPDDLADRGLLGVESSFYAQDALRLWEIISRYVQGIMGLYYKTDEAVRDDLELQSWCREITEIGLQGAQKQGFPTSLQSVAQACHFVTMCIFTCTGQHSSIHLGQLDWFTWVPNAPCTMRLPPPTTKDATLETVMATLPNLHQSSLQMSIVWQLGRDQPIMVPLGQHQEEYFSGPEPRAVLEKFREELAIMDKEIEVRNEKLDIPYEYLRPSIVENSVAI

[4] = target: T4, Polyunsaturated fatty acid 5-lipoxygenase (Homo sapiens) (UniProt P09917); experiment: Inhibition of LOX5 from human PBML cells at 10 uM by enzyme immuno assay; assay type: cell-based; outline: as §1
T4 sequence (whole entry): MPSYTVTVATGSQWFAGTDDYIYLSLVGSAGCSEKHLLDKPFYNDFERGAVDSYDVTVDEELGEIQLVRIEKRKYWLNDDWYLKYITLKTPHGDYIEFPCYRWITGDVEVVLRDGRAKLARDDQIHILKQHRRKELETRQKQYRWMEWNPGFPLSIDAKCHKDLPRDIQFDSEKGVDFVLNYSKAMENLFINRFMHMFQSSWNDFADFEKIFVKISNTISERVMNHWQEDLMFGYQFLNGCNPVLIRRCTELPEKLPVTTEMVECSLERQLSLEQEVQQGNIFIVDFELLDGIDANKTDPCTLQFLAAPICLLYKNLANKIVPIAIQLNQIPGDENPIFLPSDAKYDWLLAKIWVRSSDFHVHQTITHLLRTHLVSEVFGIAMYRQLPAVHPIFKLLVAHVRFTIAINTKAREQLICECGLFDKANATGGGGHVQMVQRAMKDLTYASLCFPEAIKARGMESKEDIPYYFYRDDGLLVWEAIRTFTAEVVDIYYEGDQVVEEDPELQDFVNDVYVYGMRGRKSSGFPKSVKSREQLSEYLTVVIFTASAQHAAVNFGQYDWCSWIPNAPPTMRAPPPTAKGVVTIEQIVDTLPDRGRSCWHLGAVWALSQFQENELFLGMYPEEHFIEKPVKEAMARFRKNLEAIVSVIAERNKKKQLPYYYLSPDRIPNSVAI

IC50 [1]	Ratio IC50 (Ovis aries)	inhibition [2]	inhibition [3]	inhibition [4]	SMILES
> 100 µM					NS(=O)(=O)c1ccc(N2N=C(C(F)(F)F)CC2c2c[nH]c3c(Cl)cccc23)cc1 (single isomer, unassigned; enantiomer 1) [listing 1 of 2 here]
> 100 µM	14				Nc1ccc2c(C3CC(C(F)(F)F)=NN3c3ccc(S(N)(=O)=O)cc3)c[nH]c2c1 (configuration not stated)
		7%	22%		Cc1ccc(-c2cc(C(F)(F)F)nn2-c2ccc(S(N)(=O)=O)cc2)cc1
	> 72	5%	31%	41%	NS(=O)(=O)c1ccc(N2N=C(C(F)(F)F)CC2c2c[nH]c3ccccc23)cc1 (stereo in doubt; 5a) [listing 1 of 2 here]
> 100 µM	0	-2%	36%	51%	NS(=O)(=O)c1ccc(N2N=C(C(F)(F)F)CC2c2c[nH]c3cc(Cl)ccc23)cc1 (configuration not stated)
> 100 µM	12				COc1cccc2[nH]cc(C3CC(C(F)(F)F)=NN3c3ccc(S(N)(=O)=O)cc3)c12 (configuration not stated)
	> 345				NS(=O)(=O)c1ccc(N2N=C(C(F)(F)F)CC2c2c[nH]c3c(Cl)cccc23)cc1 (single isomer, unassigned; enantiomer 1) [listing 2 of 2 here]
> 100 µM	0				NS(=O)(=O)c1ccc(N2N=C(C(F)(F)F)CC2c2c[nH]c3c([N+](=O)[O-])cccc23)cc1 (configuration not stated)
	> 119				NS(=O)(=O)c1ccc(N2N=C(C(F)(F)F)CC2c2c[nH]c3ccccc23)cc1 (single isomer, unassigned; enantiomer 1) [listing 1 of 2 here]
> 100 µM	> 23				NS(=O)(=O)c1ccc(N2N=C(C(F)(F)F)CC2c2c[nH]c3cc(Br)ccc23)cc1 (configuration not stated)
> 100 µM	0				N#Cc1ccc2c(C3CC(C(F)(F)F)=NN3c3ccc(S(N)(=O)=O)cc3)c[nH]c2c1 (configuration not stated)
> 100 µM	0				NS(=O)(=O)c1ccc(N2N=C(C(F)(F)F)CC2c2c[nH]c3cc(F)ccc23)cc1 (configuration not stated)
> 100 µM	0				Nc1cccc2[nH]cc(C3CC(C(F)(F)F)=NN3c3ccc(S(N)(=O)=O)cc3)c12 (configuration not stated)
> 100 µM	0				NS(=O)(=O)c1ccc(-n2nc(C(F)(F)F)cc2-c2c[nH]c3ccccc23)cc1
> 100 µM					NS(=O)(=O)c1ccc(N2N=C(C(F)(F)F)CC2c2c[nH]c3ccccc23)cc1 (single isomer, unassigned; enantiomer 2) [listing 1 of 2 here]
> 100 µM	0				NS(=O)(=O)c1ccc(N2N=C(C(F)(F)F)CC2c2c[nH]c3cc([N+](=O)[O-])ccc23)cc1 (configuration not stated)

IC50 [1]	Ratio IC50 (Ovis aries)	inhibition [2]	inhibition [3]	inhibition [4]	SMILES
> 100 µM	> 8				NS(=O)(=O)c1ccc(N2N=C(C(F)(F)F)CC2c2c[nH]c3ccc(F)cc23)cc1 (configuration not stated)
> 100 µM	0				N#Cc1ccc2[nH]cc(C3CC(C(F)(F)F)=NN3c3ccc(S(N)(=O)=O)cc3)c2c1 (configuration not stated)
> 100 µM					NS(=O)(=O)c1ccc(N2N=C(C(F)(F)F)CC2c2c[nH]c3c(Cl)cccc23)cc1 (stereo in doubt; 5f) [listing 1 of 2 here]
> 100 µM	> 3				NS(=O)(=O)c1ccc(N2N=C(C(F)(F)F)CC2c2c[nH]c3ccc(Cl)cc23)cc1 (configuration not stated)
> 100 µM	0				NS(=O)(=O)c1ccc(N2N=C(C(F)(F)F)CC2c2c[nH]c3ccc(C(=O)O)cc23)cc1 (configuration not stated)
> 100 µM	2				NS(=O)(=O)c1ccc(N2N=C(C(F)(F)F)CC2c2c[nH]c3ccc([N+](=O)[O-])cc23)cc1 (configuration not stated)
> 100 µM	> 17				Cc1[nH]c2cc(Cl)ccc2c1C1CC(C(F)(F)F)=NN1c1ccc(S(N)(=O)=O)cc1 (configuration not stated)
> 100 µM					NS(=O)(=O)c1ccc(N2N=C(C(F)(F)F)CC2c2c[nH]c3ccccc23)cc1 (single isomer, unassigned; enantiomer 1) [listing 2 of 2 here]
	> 8				NS(=O)(=O)c1ccc(N2N=C(C(F)(F)F)CC2c2c[nH]c3ccccc23)cc1 (single isomer, unassigned; enantiomer 2) [listing 2 of 2 here]
> 100 µM	> 42				Nc1cccc2c(C3CC(C(F)(F)F)=NN3c3ccc(S(N)(=O)=O)cc3)c[nH]c12 (configuration not stated)
	> 1				NS(=O)(=O)c1ccc(N2N=C(C(F)(F)F)CC2c2c[nH]c3c(Cl)cccc23)cc1 (single isomer, unassigned; enantiomer 2) [listing 1 of 2 here]
> 100 µM					NS(=O)(=O)c1ccc(N2N=C(C(F)(F)F)CC2c2c[nH]c3c(Cl)cccc23)cc1 (single isomer, unassigned; enantiomer 2) [listing 2 of 2 here]
		-2%	6%	11%	CS(=O)(=O)c1ccc(C2=C(c3ccccc3)C(=O)OC2)cc1
	> 26	3%	36%	94%	NS(=O)(=O)c1ccc(N2N=C(C(F)(F)F)CC2c2c[nH]c3c(Cl)cccc23)cc1 (stereo in doubt; 5f) [listing 2 of 2 here]
> 100 µM	> 118				Nc1ccc2[nH]cc(C3CC(C(F)(F)F)=NN3c3ccc(S(N)(=O)=O)cc3)c2c1 (configuration not stated)
> 100 µM					NS(=O)(=O)c1ccc(N2N=C(C(F)(F)F)CC2c2c[nH]c3ccccc23)cc1 (stereo in doubt; 5a) [listing 2 of 2 here]
